Test results as given in the array DNA melting data of Ke et al. (doi:10.1101/2024.01.08.574731).

How the values were obtained:
[1] = melting temperature; fluorescence melt of hairpins on a sequencing array, two-state fit, raised by 9.35 °C to match UV melts; conditions: sodium 0.088 M
In short: (§1)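 Cy3 signals were normalised both to pre-quench Cy3 and to control constructs. They came from library hairpins carrying annealed Cy3 and quencher oligos on a sequenced MiSeq flow cell, imaged in 50 mM Na-HEPES pH 8.0, 25 mM NaCl, in 2.5 °C steps up to 60 °C. Bootstrapped two-state fits gave melting temperature and folding enthalpy, and four replicates were combined by inverse variance. Fitted temperatures were then raised by 9.35 °C to match UV melts.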

[2] = folding enthalpy; higher = less favourable; fluorescence melt of hairpins on a sequencing array, two-state fit; conditions: sodium 0.088 M
In short: as §1

| Sequence | Tm [1] | folding enthalpy [2] |
| --- | --- | --- |
| GTGAGTGGAAACGCTCAC (((((.(....).))))) | 53.7 °C | -42.5 kcal/mol |
| GACTACGAAAGTAGTC ((((((....)))))) | 66.5 °C | -28.4 kcal/mol |
| GCCCGGCGAAAGCGAGGC (((..((....))..))) | 58.9 °C | -16.6 kcal/mol |
| GATCTTACTGAAGATC ((((((....)))))) | 42.2 °C | -26.9 kcal/mol |
| GTGATGGGAAACTATCGC (.(((.(....).))).) | 35.2 °C | -23.4 kcal/mol |
| GGTTACGGAAACGTAGTC (..((((....))))..) | 25.7 °C | -12.7 kcal/mol |
| GATCTATATTTAGATC ((((((....)))))) | 43.1 °C | -34.6 kcal/mol |
| CGTGCCGGAAACGGGACG (((.(((....))).))) | 62.9 °C | -37.6 kcal/mol |
| GCGTCCTCACGC ((((....)))) | 50.9 °C | -24.3 kcal/mol |
| GACATGGGAAACCATGTC (((((((....))))))) | 61.3 °C | -42.8 kcal/mol |
| GTGTGGGGAAACTCACGC (.(((.(....).))).) | 44.7 °C | -28 kcal/mol |
| GAAAGACGAAAGTCGTTC (((.(((....))).))) | 46 °C | -15.1 kcal/mol |
| GCAACGCGAAAGCAGTGC (((..((....))..))) | 52.1 °C | -13.3 kcal/mol |
| GCCCTGCGAAAGCCGAGC ((.(.((....)).).)) | 34.5 °C | -11 kcal/mol |
| GGGAGCGAAAGCTCACCC ((((((....)))..))) | 57.2 °C | -11.2 kcal/mol |
| GCGTAGCGAAAGCTCCGC (((.(((....))).))) | 49.7 °C | -40 kcal/mol |
| GATCAGGTCTCTGATC ((((((....)))))) | 53.4 °C | -50.3 kcal/mol |
| GACAGCGGAAACGCTATC ((.((((....)))).)) | 36.7 °C | -14 kcal/mol |
| GCAACGCGAAAGCATAGC ((.(.((....)).).)) | 37.5 °C | -9.72 kcal/mol |
| GTGCTGTCGAAAGACCAC (((..(((....)))))) | 45.4 °C | -13.1 kcal/mol |
| GATCCATCATTGGATC ((((((....)))))) | 51.4 °C | -35.8 kcal/mol |
| GGTTCTGGAAACAGAATC (.(((((....))))).) | 45 °C | -34.2 kcal/mol |
| GCGATTGCGAAAGCACGC (((..(((....)))))) | 51.4 °C | -20.1 kcal/mol |
| GATCGCTCTGGCGATC ((((((....)))))) | 69.1 °C | -37.7 kcal/mol |

| Sequence | Tm [1] | folding enthalpy [2] |
| --- | --- | --- |
| GCAGTGCGAAAGCCCTGC ((((.((....)).)))) | 61.8 °C | -32.8 kcal/mol |
| GCCTGTCCGAAAGGAGGC (((..(((....)))))) | 46.6 °C | -19.2 kcal/mol |
| GGGAGGGGAAACCCTCTC (.(((((....))))).) | 52.2 °C | -20.2 kcal/mol |
| GATCTTGACAAGATC ((((((...)))))) | 46.1 °C | -38.6 kcal/mol |
| GTCGTGGGAAACCACAAC ((.((((....)))).)) | 40.3 °C | -15.7 kcal/mol |
| GATCCGTGGGCGGATC ((((((....)))))) | 66.1 °C | -30.1 kcal/mol |
| GTTTGAGGAAACTTAGAC ((.(.((....)).).)) | 32.3 °C | -13.5 kcal/mol |
| GATGGGGAAACCCATC ((((((....)))))) | 57.8 °C | -34.2 kcal/mol |
| GCCCCCGAAAGGGCGGGC ((((((....)))..))) | 63.7 °C | -17.9 kcal/mol |
| GTTAGCGGAAACGTTAAC ((((.((....)).)))) | 44.2 °C | -28.8 kcal/mol |
| GATCCGGGATCGGATC ((((((....)))))) | 61.9 °C | -40.1 kcal/mol |
| GAGCTTGGAAACAGGCTC ((((.((....)).)))) | 49.3 °C | -45 kcal/mol |
| GTCTCCGGAAACGGAAAC ((.((((....)))).)) | 36.3 °C | -16.2 kcal/mol |
| GATCTCTCTGGAGATC ((((((....)))))) | 54.8 °C | -42.8 kcal/mol |
| GATCTCTTTCGAGATC ((((((....)))))) | 52.2 °C | -28.2 kcal/mol |
| GGCGTTGGAAACAGCGCC ((((.((....)).)))) | 60.9 °C | -52.1 kcal/mol |
| GATCCACTTCTGGATC ((((((....)))))) | 50.2 °C | -34.8 kcal/mol |
| GCTATGGGAAACCATAGC (((((((....))))))) | 61.4 °C | -40.7 kcal/mol |
| GCGGGTGGCCGC ((((....)))) | 62.1 °C | -15.8 kcal/mol |
| GATCGGAGACCCGATC ((((((....)))))) | 53 °C | -36.6 kcal/mol |
| GATCGCTAAGCGATC ((((((...)))))) | 67.9 °C | -33.5 kcal/mol |
| GCGGTTGGAAACAGCCGC ((((.((....)).)))) | 64.6 °C | -40.1 kcal/mol |
| GGGTTGGGAAACCAGCCC (((.(((....))).))) | 56 °C | -46.6 kcal/mol |
| GGCTTCTCGAAAGAGGCC (((..(((....)))))) | 47.1 °C | -24.4 kcal/mol |

| Sequence | Tm [1] | folding enthalpy [2] |
| --- | --- | --- |
| GCTAAGCGAAAGCTGGGC ((..(((....)))..)) | 52.9 °C | -17.7 kcal/mol |
| GACATCCGAAAGGAGGTC (((.(((....))).))) | 57.9 °C | -40 kcal/mol |
| GATCGCGAAAGCGGATC ((((((....))).))) | 57 °C | -16.4 kcal/mol |
| GGCGGACCGAAAGGTGCC (((..(((....)))))) | 55.1 °C | -19.9 kcal/mol |
| GGTACGGCGAAAGCCACC (((..(((....)))))) | 38.1 °C | -10.6 kcal/mol |
| GCTTGGCGAAAGCGAAGC ((((.((....)).)))) | 60.4 °C | -18.6 kcal/mol |
| GCTGTGGGAAACTGCAGC ((((..(....)..)))) | 48.1 °C | -20.3 kcal/mol |
| GCGGGCCCCCGC ((((....)))) | 64.4 °C | -23.5 kcal/mol |
| GTCATCGAAAGATTAGAC ((((((....)))..))) | 32.2 °C | -14 kcal/mol |
| GATCACACACGTGATC ((((((....)))))) | 57.9 °C | -35.8 kcal/mol |
| GATCCCGGTCGGGATC ((((((....)))))) | 66.1 °C | -35.5 kcal/mol |
| GATATCGCGAAAGCGATC (((..(((....)))))) | 35.2 °C | -7.08 kcal/mol |
| GCTCGACCGAAAGGTAGC (((..(((....)))))) | 39 °C | -13.8 kcal/mol |
| GGACCGCGAAAGCGTTCC (((.(((....))).))) | 53.1 °C | -20.9 kcal/mol |
| GGTTCAGGAAACTGGATC (.(.(((....))).).) | 30 °C | -10.2 kcal/mol |
| GATCTCGCAGAGATC ((((((...)))))) | 68 °C | -30.5 kcal/mol |
| GTCGAACCGAAAGGTGAC (((..(((....)))))) | 42 °C | -18 kcal/mol |
| GTTAGAGCGAAAGCTAAC (((..(((....)))))) | 33.1 °C | -14.6 kcal/mol |
| GCAATGAAAATTGC (((((....))))) | 50.7 °C | -22.7 kcal/mol |
| GCCCGATCGAAAGATGGC (((..(((....)))))) | 40.2 °C | -23.6 kcal/mol |
| GAACTCGAAAGAGTTC ((((((....)))))) | 61.6 °C | -39.3 kcal/mol |
| GACCACGGAAACGTGACC (..((((....))))..) | 29.2 °C | -8.43 kcal/mol |
| CGTCCGGAAACGGTCACG ((((((....)))..))) | 35.2 °C | -13.9 kcal/mol |
| GAAAAGGGAAACCTTTTC (((((((....))))))) | 50.6 °C | -38.8 kcal/mol |

| Sequence | Tm [1] | folding enthalpy [2] |
| --- | --- | --- |
| CGCGGACGCTCCGCG ((((((...)))))) | 66.6 °C | -31.7 kcal/mol |
| GAGCCCGGAAACGAGCTC ((((.((....)).)))) | 50.2 °C | -35.8 kcal/mol |
| GTCTATCGAAAGATTGAC (((.(((....))).))) | 46.3 °C | -35.1 kcal/mol |
| GACTAGGGAAACCTAGTC (((((((....))))))) | 56.9 °C | -42.5 kcal/mol |
| GTCTCAGGAAACTGGGAC (((.(((....))).))) | 49.8 °C | -35.6 kcal/mol |
| GATCAGTTCACTGATC ((((((....)))))) | 58.1 °C | -44.8 kcal/mol |
| GAACCCGAAAGGGGATTC ((((((....)))..))) | 42.9 °C | -16.6 kcal/mol |
| GAAGGGGGAAACCCCTCC (.(((((....))))).) | 36.5 °C | -13.1 kcal/mol |
| GTCCGCGAAAGCGCAGAC ((((((....)))..))) | 40.8 °C | -14.6 kcal/mol |
| GCGGTAGCCGC ((((...)))) | 61.2 °C | -11.8 kcal/mol |
| GATCTTAGGAAAGATC ((((((....)))))) | 38.6 °C | -26.5 kcal/mol |
| GTATGTGGAAACGCATAC (((((.(....).))))) | 46.9 °C | -29.7 kcal/mol |
| GCCTACGAAAGTATGGGC ((((((....)))..))) | 46.5 °C | -34.8 kcal/mol |
| GATCGCCACTGCGATC ((((((....)))))) | 65.3 °C | -42.9 kcal/mol |
| GGCCAAGGAAACTCAGCC (((..((....))..))) | 30.2 °C | -11.7 kcal/mol |
| GACTCGAAAGAGTC (((((....))))) | 61.2 °C | -32.1 kcal/mol |
| GTGAGTCGAAAGACACAC (((.(((....))).))) | 53.8 °C | -43.2 kcal/mol |
| GATCCAAAAGTGGATC ((((((....)))))) | 43.9 °C | -27.5 kcal/mol |
| GTCCGGACGAAAGTCGAC (((..(((....)))))) | 35.5 °C | -14 kcal/mol |
| CAAACCGAAAGGCTTG (((.((....)).))) | 38.4 °C | -27 kcal/mol |
| TCCCTGAAAAGGGA (((((....))))) | 48.3 °C | -15.6 kcal/mol |
